This is a sample that favours compounds with a hit; in the whole collection about 3.5% have one here.
RGS4 inh = human RGS4 inhibition; P49798; HEK293 M3R/RGS4 inducible, Fluo-4 calcium flux; active compounds read high; triggered by carbachol at its EC20; B-score at 10 µM; 0.45% of 310,000 active; AID 463165;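 active means B-score, a plate-corrected calcium signal, over three deviations above library mean, with baseline fluorescence within five deviations of library mean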;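 further: RGS4 expression induced by doxycycline in cells with stable M3 receptor; B-score is computed from the integrated fluorescence ratio over baseline after carbachol; higher B-score means a larger calcium signal and so more RGS4 inhibition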
Target sequence (P49798 whole entry, looked up): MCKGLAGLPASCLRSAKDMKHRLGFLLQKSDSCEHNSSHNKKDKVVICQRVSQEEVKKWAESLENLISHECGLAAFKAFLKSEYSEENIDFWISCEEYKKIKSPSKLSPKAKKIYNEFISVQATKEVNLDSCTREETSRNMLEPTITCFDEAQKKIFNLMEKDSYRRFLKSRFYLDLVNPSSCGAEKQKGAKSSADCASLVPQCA
MrgX1 antagonist = human MrgX1 receptor antagonism, primary screen. Q96LB2. 1.3% of 310,000 active. AID 588676. MRGX1-HEK293 calcium flux, Fluo-4, BAM8-22 antagonism; active compounds read low. B-score at 10 µM;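 active means calcium-response B-score plate-corrected more than 3 library SD below zero, starting fluorescence within 5 deviations, no agonist response on first addition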;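 further: peak minus trough fluorescence over baseline after final BAM8-22 challenge near maximal dose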
Target sequence (Q96LB2 whole entry, looked up): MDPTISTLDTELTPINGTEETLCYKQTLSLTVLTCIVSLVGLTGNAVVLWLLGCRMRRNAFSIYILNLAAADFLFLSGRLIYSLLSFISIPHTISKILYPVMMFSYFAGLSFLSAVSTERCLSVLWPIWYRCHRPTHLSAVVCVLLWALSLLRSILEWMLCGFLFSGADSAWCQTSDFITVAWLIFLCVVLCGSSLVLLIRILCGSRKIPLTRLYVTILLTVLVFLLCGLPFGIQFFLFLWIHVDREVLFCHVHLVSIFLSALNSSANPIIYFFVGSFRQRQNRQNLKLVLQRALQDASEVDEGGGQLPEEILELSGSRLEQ
RGS4 pot = RGS4 potentiation or activation; HEK293 M3R/inducible RGS4, carbachol calcium flux Fluo4; active compounds read low; B-score at 10 µM; 0.92% of 310,000 active;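 active means B-score of the integrated calcium signal more than 4 SD below the library mean, with starting fluorescence not abnormally high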;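 further: negative B-score means reduced calcium response which marks RGS4 activation or potentiation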
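test system = HEK293 cells with stable M3R and inducible RGS4 | schedule = recording 10 s baseline at 1 Hz, 100 s post-agonist | technique = Fluo4-AM (2 µM) calcium-flux fluorescence, kinetic read | measure = Agonist-evoked peak-minus-minimum fluorescence over baseline, integrated ratio, B score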
MrgX1 ag = activates human MrgX1 receptor signaling; Q96LB2; B-score at 10 µM; 0.44% of 310,000 active; AID 588627; MrgX1-HEK293 cells, Fluo-4 calcium fluorescence, agonist mode; active compounds read high;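 active means calcium response B-score plate-corrected fluorescence ratio at least 3 library SD, with starting fluorescence B-score inside 5 SD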
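Test system: Stable human MrgX1 HEK293 cell line | Schedule: Overnight plating before 1 h dye loading | Read-out basis: Baseline-normalised fluorescence change ratio, B-scored | Detection: Kinetic calcium dye fluorescence, Fluo-4 NW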
MrgX1 allo act = allosterically activates human MrgX1 receptor signaling. MrgX1-HEK293, Fluo-4 calcium flux, FDSS; active compounds read high. B-score at 10 µM. 0.63% of 310,000 active. AID 588675;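 active means plate-corrected calcium response at least 3 library SD above typical, normal starting fluorescence, not activating the receptor alone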;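 further: compound read alongside a low EC10 to EC30 dose of BAM8-22 agonist; peak minus trough fluorescence over baseline measured at the second addition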
* = called active by the depositor.

How did Oc1ccc(/C=N/Nc2nc(-c3cccnc3)nc3ccccc23)c(O)c1 do in these assays?
RGS4 inh: inactive; MrgX1 antagonist: inactive; RGS4 pot: inactive; MrgX1 ag: inactive; MrgX1 allo act: inactive

How did Cc1ccc(OCc2ccc(C(=O)Nc3ccc(S(N)(=O)=O)cc3)o2)cc1 do in these assays?
RGS4 inh: inactive; MrgX1 antagonist: inactive; RGS4 pot: inactive; MrgX1 ag: inactive; MrgX1 allo act: inactive

Results for CC(=O)Nc1ccccc1OCC(=O)c1cc(C)n(Cc2cccs2)c1C ?
RGS4 inh: inactive; MrgX1 antagonist: inactive; RGS4 pot: inactive; MrgX1 ag: 48*; MrgX1 allo act: inactive

How did CCN(CC)CCOC(=O)c1ccc(NC(=O)CCCN2C(=O)/C(=C/c3cccs3)SC2=S)cc1 do in these assays?
RGS4 inh: inactive; MrgX1 antagonist: inactive; RGS4 pot: -8.3*; MrgX1 ag: inactive; MrgX1 allo act: inactive

What do the screens show for `CC(C)OC(=O)c1cc(NC(=S)Nc2ccc([N+](=O)[O-])cc2)cc(C(=O)OC(C)C)c1`?
RGS4 inh: inactive; MrgX1 antagonist: -6.7*; RGS4 pot: inactive; MrgX1 ag: inactive; MrgX1 allo act: inactive

How did CC1=C(C#N)c2nc(N)c(C#N)c(C)c2/C1=C\c1ccc(OCC(=O)O)c(Cl)c1 do in these assays?
RGS4 inh: inactive; MrgX1 antagonist: -5.4*; RGS4 pot: inactive; MrgX1 ag: inactive; MrgX1 allo act: inactive

How did COc1cc(OC)c(C=O)c(OC(=O)N2CCOCC2)c1 do in these assays?
RGS4 inh: inactive; MrgX1 antagonist: inactive; RGS4 pot: inactive; MrgX1 ag: inactive; MrgX1 allo act: inactive

What do the screens show for `Cc1nc(N/N=C/c2ccc(O)cc2)c2cnn(-c3ccccc3)c2n1`?
RGS4 inh: inactive; MrgX1 antagonist: -7.5*; RGS4 pot: inactive; MrgX1 ag: inactive; MrgX1 allo act: inactive

Results for COc1ccccc1NC(=S)N/N=C/c1ccc(O)cc1 ?
RGS4 inh: inactive; MrgX1 antagonist: inactive; RGS4 pot: inactive; MrgX1 ag: inactive; MrgX1 allo act: 9*

What do the screens show for `CN(C)c1ccnc(N(Cc2ccccc2)Cc2ccccc2)c1C#N`?
RGS4 inh: inactive; MrgX1 antagonist: inactive; RGS4 pot: -11*; MrgX1 ag: inactive; MrgX1 allo act: inactive

What do the screens show for `CCOc1ccc(CCNC(=O)c2ccc3c(=O)[nH]c4c(C(=O)NC(C)C)sc(=S)n4c3c2)cc1`?
RGS4 inh: inactive; MrgX1 antagonist: -9.2*; RGS4 pot: inactive; MrgX1 ag: inactive; MrgX1 allo act: inactive

How did N#CC1=C(N)Oc2c(oc(CO)cc2=O)C1c1ccsc1 (stereo unspecified) do in these assays?
RGS4 inh: inactive; MrgX1 antagonist: inactive; RGS4 pot: inactive; MrgX1 ag: inactive; MrgX1 allo act: inactive

How did CCOCC(=O)Nc1nc(-c2ccccc2)c(CC)s1 do in these assays?
RGS4 inh: inactive; MrgX1 antagonist: inactive; RGS4 pot: inactive; MrgX1 ag: inactive; MrgX1 allo act: inactive

Results for O=[N+]([O-])c1cc([N+](=O)[O-])c(Oc2c(F)cccc2F)cc1NN1CCCCC1 ?
RGS4 inh: inactive; MrgX1 antagonist: inactive; RGS4 pot: inactive; MrgX1 ag: inactive; MrgX1 allo act: inactive

Results for C#CCOCCOCCOCCNc1nc(N2CCN(C(=O)CCCCCCCCCCNC(=O)[C@H](CCCCN)n3cc(C[C@@H](C)CC)nn3)CC2)nc(N2CCN(C(=O)CCCCCCCCCCNC(=O)[C@H](CCCN=C(N)N)n3cc(C[C@@H](C)CC)nn3)CC2)n1 ?
MrgX1 antagonist: inactive; MrgX1 ag: 35*; MrgX1 allo act: inactive

How did COc1cccc(CNc2ncnc3cc(OC)c(OC)cc23)c1 do in these assays?
RGS4 inh: inactive; MrgX1 antagonist: inactive; RGS4 pot: inactive; MrgX1 ag: inactive; MrgX1 allo act: inactive

How did CC1(C)Cc2nc(N3CCCC3)c(C#N)cc2CO1 do in these assays?
RGS4 inh: inactive; MrgX1 antagonist: inactive; RGS4 pot: inactive; MrgX1 ag: inactive; MrgX1 allo act: inactive

How did Cc1cc2nc3ccc(=[N+](C)C)cc-3sc2cc1N do in these assays?
RGS4 inh: inactive; RGS4 pot: -8.4*

How did Cn1c(-c2cccc([N+](=O)[O-])c2)cnc1NCc1cccc([N+](=O)[O-])c1 do in these assays?
RGS4 inh: inactive; MrgX1 antagonist: inactive; RGS4 pot: inactive; MrgX1 ag: inactive; MrgX1 allo act: inactive

Results for CCOc1cc(/C=C/C(=O)OCC(=O)NCc2ccco2)cc(Cl)c1OC ?
RGS4 inh: inactive; MrgX1 antagonist: inactive; RGS4 pot: inactive; MrgX1 ag: inactive; MrgX1 allo act: inactive

Results for CCN1CCN(S(=O)(=O)c2ccc(OC)c(NC(=O)c3ccccc3)c2)CC1 ?
RGS4 inh: inactive; MrgX1 antagonist: inactive; RGS4 pot: inactive; MrgX1 ag: inactive; MrgX1 allo act: inactive

What do the screens show for `COc1ccccc1CNC(=O)c1nn(-c2ccc(C)cc2)c(=O)c2c1c1ccccc1n2C`?
RGS4 inh: inactive; MrgX1 antagonist: -8*; RGS4 pot: inactive; MrgX1 ag: inactive; MrgX1 allo act: inactive

How did Cc1cc(S(=O)(=O)N2CCCC2)ccc1OCC(=O)N1CCCCC1 do in these assays?
RGS4 inh: inactive; MrgX1 antagonist: inactive; RGS4 pot: inactive; MrgX1 ag: inactive; MrgX1 allo act: inactive

What do the screens show for `COc1ccc(-c2csc3ncnc(N4CCN(S(=O)(=O)c5ccc(C)cc5)CC4)c23)cc1`?
RGS4 inh: inactive; MrgX1 antagonist: inactive; RGS4 pot: -7.5*; MrgX1 ag: inactive; MrgX1 allo act: inactive

Results for Cn1c(=O)c2c(nc(SCCN3CCCCC3)n2Cc2ccc(Cl)cc2)n(C)c1=O ?
RGS4 inh: inactive; MrgX1 antagonist: inactive; RGS4 pot: -7*; MrgX1 ag: inactive; MrgX1 allo act: inactive

Results for CCN(CC)C(CNC(=O)c1cc(=O)[nH]c2ccccc12)c1ccccc1Cl (stereo unspecified) ?
RGS4 inh: inactive; MrgX1 antagonist: inactive; RGS4 pot: -7.5*; MrgX1 ag: inactive; MrgX1 allo act: inactive

Results for COc1cc(C2Oc3cc(C4Oc5cc(O)cc(O)c5C(=O)C4O)ccc3OC2CO)ccc1O (stereo unspecified) ?
RGS4 inh: inactive; MrgX1 antagonist: inactive; RGS4 pot: inactive; MrgX1 ag: inactive; MrgX1 allo act: 8.8*

Results for CC1=NN(C(N)=S)C(=O)C1N=Nc1ccccc1C(=O)O (stereo unspecified) ?
RGS4 inh: inactive; MrgX1 antagonist: inactive; RGS4 pot: inactive; MrgX1 ag: inactive; MrgX1 allo act: inactive

What do the screens show for `Cc1cc(OCCN2CCC(Cc3ccccc3)CC2)ccc1[N+](=O)[O-]`?
RGS4 inh: inactive; MrgX1 antagonist: inactive; RGS4 pot: -8*; MrgX1 ag: inactive; MrgX1 allo act: inactive

Screening results as filed in PubChem BioAssay.
